Hits are enriched below; roughly 2% of the tested compounds scored in any of these assays.
PABP1 MLLE inh: inhibitors of microRNA-mediated deadenylation, human PABP1 MLLE binding. P11940. inhibition, % at 20 µM. GST-MLLE / FITC-PAM2 fluorescence polarization. 0.36% of 360,000 active; in the data active = inhibition above about 35%, passing the limit was not always enough
DNA FID counter: displaces DNA intercalator in HCV helicase counter-screen; DNA fluorescent intercalator displacement, fluorescence; inhibition, % at 7.9 µM; 0.17% of 290,000 active; AID 1845; in the data active = inhibition above about 37%;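 also: higher means more ethidium bromide displaced from hairpin DNA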
eIF4H inh: inhibitors of RNA binding by human eIF4H | Q15056 | 0.94% of 290,000 active | inhibition, % at 35 µM | eIF4H fluorescence polarization binding assay;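 also: calls also rest on retests at 20 µM and on dose response follow-up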
PABP FP inh: PABP-poly(A) binding inhibition. P11940. PABP-poly(A) RNA binding, fluorescence polarization. inhibition, % at 35 µM. 1% of 290,000 active. AID 2014;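 also: calls also rest on retests at 20 µM and on dose response follow-up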
HCV core dimer: HCV core protein dimerization inhibition | TR-FRET GST/Flag-core106 dimerization, 1536-well | inhibition, % at 5 µM | 0.33% of 300,000 active;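 active = inhibition above the mean of all tested compounds plus 3 SD, set per screening campaign, cut at about 45% in these data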
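System – GST-tagged and Flag-tagged HCV core protein residues 1-106 · Repeats – one well for each compound · Technique – TR-FRET 671 and 617 nm emission · Doses – one concentration, 5 µM, in 0.5% DMSO · Times – 4 h, 22.5 °C incubation · Also added – Eu donor and XL665 acceptor anti-tag antibodies · Measure – percent inhibition of core106 dimerization signal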
NS3 helicase inh: inhibitors of Hepatitis C virus NS3 helicase | NS3 helicase DNA unwinding, Cy5 molecular beacon fluorescence | inhibition, % at 10.9 µM | 0.56% of 290,000 active;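 active = inhibition above the mean of all tested compounds plus 3 SD, set per campaign, cut at about 35% in these data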
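assay system = NS3 helicase fragment of HCV | buffer or medium = MOPS pH 6.5, MgCl2, DTT, Tween20, BSA | timing = 60 min unwinding reaction at 25 °C after ATP addition | signal = Cy5 beacon fluorescence read at start and 1 h | read-out basis = % inhibition of unwinding | control set = low DMSO, high thioflavine S at 110 µM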
Numbers stand for hits; . = inactive; ? = inconclusive; / = not tested or not shown; + = active, no number. Unless noted, no rule for the calls is given here.

SMILES | PABP1 MLLE inh | DNA FID counter | eIF4H inh | PABP FP inh | HCV core dimer | NS3 helicase inh
CC1=NN(c2ccc(C(=O)O)c(N)c2)C(=O)C1 | . | . | 98 | . | . | .
CCOC(=O)c1sc(NC(=S)NC(=O)CC(C)C)cc1C | . | . | . | . | 71 | .
CCOC(=O)N1CCN(C(=O)CNS(=O)(=O)c2cccs2)CC1 | . | . | . | . | . | .
CCN1CCC[C@H]1CNCCCn1cnc2c(SC)ncnc21 | . | / | / | / | / | /
Cc1ccc(C(=O)O)cc1N1C(=O)c2cccc3c([N+](=O)[O-])ccc(c23)C1=O | . | . | 101 | 77 | . | .
Cc1cc(Cl)ccc1OC(C)C(=O)Nc1cnn(CCCC(=O)O)c1 (centres undefined) | . | . | . | . | . | .
COc1ccc(NC(=O)N(C)C[C@H]2Oc3ccc(NC(=O)CCN4CCOCC4)cc3C(=O)N([C@@H](C)CO)C[C@H]2C)cc1 | . | / | / | / | / | /
COC(=O)c1sc(C(=O)OC)c(C(=O)OC)c1C(=O)OC | . | . | . | . | . | .
Cn1c(=O)oc2cc(S(=O)(=O)NCc3cccnc3)ccc21 | . | . | . | 23.6 | . | .
CCCCNC(=O)C1(C)CCCCN1C(=O)c1ccc2ccccc2n1 (centres undefined) | . | / | / | / | / | /
Cc1ccc(N2CSC3=C(C#N)C(c4cccs4)CC(=O)N3C2)cc1 (centres undefined) | . | . | 61 | 82 | . | .
CSc1ccc(CN2CCC2(C)C(=O)NCc2cccs2)cc1 (centres undefined) | . | / | / | / | / | /
Cc1cc(C)c(S(=O)(=O)N2CCOC2CNC(=O)C(=O)NCCCN2CCOCC2)c(C)c1 (centres undefined) | . | . | . | . | . | .
Cc1ccc(C(=O)N/C(=C/c2ccco2)C(=O)O)cc1 | . | . | 87 | 120 | . | .
Cc1cc(C)cc(NC(=S)Nc2ccc(Cl)c(Cl)c2)c1 | 42.6 | . | . | . | . | .
O=C(NC(=S)Nc1ccccc1Br)c1ccc2c(c1)OCO2 | . | . | . | . | . | .
CCc1nc(N[C@@H](Cc2c[nH]c3ccccc23)C(=O)O)c2oc3ccccc3c2n1 | . | . | . | . | . | .
O=C(CCc1ccccc1)Nc1cc(S(=O)(=O)N2CCOCC2)ccc1N1CCCC1 | . | / | / | / | / | /
CC(C)CN1CCN(Cc2nc3ccccc3s2)CC1CCO (centres undefined) | . | . | . | . | . | .
CCc1ccccc1NC(=O)CN(C)C(=O)c1cccc(S(=O)(=O)N2CCCCCC2)c1 | . | / | / | / | / | /
COc1ccc(NC(=O)CN(C)S(=O)(=O)c2ccc3c(c2)c(=O)n(C)c(=O)n3C)cc1 | . | . | . | . | . | .
Cc1c(NC(=O)CSCc2ccc(Br)cc2)c(=O)n(-c2ccccc2)n1C | . | . | + | 74.8 | . | .
Cc1cc(C(=O)COc2cccnc2[N+](=O)[O-])c(C)n1Cc1cccs1 | . | . | 105.6 | . | . | .
O=c1cc2c(=O)oc3cc(O)c(O)oc3c2c(O)c1O | . | . | 92 | 96 | / | .
COC(=O)c1c(NC(=O)C2C3CCC(O3)C2C(=O)O)sc2c1CCCCCC2 (centres undefined) | . | . | . | . | . | .
SMILES | PABP1 MLLE inh | DNA FID counter | eIF4H inh | PABP FP inh | HCV core dimer | NS3 helicase inh
CCOc1ccccc1C1C(C#N)=C(N)SC(N)=C1C#N | . | . | ? | ? | . | .
O=C1c2ccccc2C(=O)N1CCCN1C(=O)c2ccccc2C1=O | . | / | / | / | / | /
O=C(c1cnn(-c2ccccc2)c1)c1cc(F)ccc1O | . | . | . | . | . | .
O=C(O)CCC(C(=O)O)n1c(O)c(C2=c3ccccc3=NC2=O)sc1=S (centres undefined) | 39.7 | . | . | . | . | .
Cn1c(=O)[nH]c2c(nc(-c3ccc(Cl)cc3)n2C)c1=O | . | . | . | . | . | .
O=c1c2ccccc2nc(SCc2nc(-c3ccccc3)no2)n1-c1ccc(F)cc1 | . | . | 87 | + | . | .
O=C(Nc1cccc2ccccc12)c1ccccc1 | . | . | . | . | . | .
Cc1ccccc1OCCNc1cc(N2CC(C)NC(C)C2)ccc1[N+](=O)[O-] (centres undefined) | . | 39 | . | . | . | .
COc1ccc(OC)c2c1C(=O)c1ccccc1C2=O | / | . | . | 67 | . | .
Cc1ccc2c(C)c(C)c(=O)n(C)c2c1 | . | / | / | / | / | /
O=C(O)c1ccc(-c2ccc(/C=C3\NC(=O)N(Cc4ccc(Cl)cc4)C3=O)o2)cc1 | . | . | 72.6 | 51.3 | / | .
Cn1c(=O)c2ncn(CC(=O)NC3CCCCCC3)c2n(C)c1=O | . | . | . | 80 | . | .
CC1(OC(=O)c2cccs2)C(=O)C=C2C=C3CCCN3C=C2C1=O (centres undefined) | . | / | 94.9 | 83.7 | . | /
NC(N)=N/N=C/c1ccc(OS(=O)(=O)c2ccccc2)cc1 | . | . | + | . | . | .
Cc1ccc(C(=O)NC(=S)Nc2c(C)ccc3nsnc23)cc1 | . | . | . | . | . | .
CC1(OC(=O)CCc2ccccc2)C(=O)C=C2C=C(c3ccc(C#N)cc3)N(C3CCCCC3)C=C2C1=O (centres undefined) | . | / | . | 37.3 | . | /
CCOC(=O)CSC1=C(C#N)C(=O)NC(c2ccc(OC)c(OC)c2)S1 (centres undefined) | 47.6 | . | . | . | . | .
CS(=O)(=O)c1ccc(C(=O)N2CCc3ccccc3C2)cc1 | . | . | + | . | . | .
CCOC(=O)CSC(CC)C(=O)Nc1nnc(C(C)C)s1 (centres undefined) | . | . | . | . | . | .
CCCn1c(N)c(C(=S)NC(=O)C2CC2)c(=O)n(C)c1=O | 40.9 | . | . | . | / | .
CCOC(=O)c1sc(NC(=O)C(C)(C)C)cc1C | . | . | . | . | . | .
O=C(c1cccc(S(=O)(=O)N2CCCC2)c1)N1CCN(Cc2ccccc2)CC1 | . | / | / | / | / | /
Cc1ccc(C(=O)NCCn2c(N)c(C#N)c3nc4ccccc4nc32)cc1 | . | . | 56 | + | . | .
CC(=O)Nc1ccc(S(=O)(=O)NCc2ccc3[nH]c(C)cc3c2)cc1 | . | . | . | . | . | .
COC(=O)c1sc(=S)n(-c2cc(F)ccc2F)c1N | 40 | . | . | . | . | .
SMILES | PABP1 MLLE inh | DNA FID counter | eIF4H inh | PABP FP inh | HCV core dimer | NS3 helicase inh
O=C1c2sccc2-c2cccc3cccc1c23 | 66.5 | / | / | / | / | /
Cc1ccc(-n2nc3c(=O)n(CCCC(=O)N4CCC(C(N)=O)CC4)nc(C)c3c2C)cc1 | . | . | / | / | . | .
CC(=O)N(C)c1cccc(-c2ccc3nnc(C)n3n2)c1 | . | . | . | . | . | .
CC1(O)C(=O)C=C2C=C(c3ccc(C#N)cc3)OC=C2C1=O (centres undefined) | / | / | / | / | 55 | /
COc1cc(C2c3sc(=O)[nH]c3SC3C(=O)N(c4ccc(Br)cc4)C(=O)C32)ccc1O (centres undefined) | 47.2 | . | . | . | . | .
OCc1ccccc1SSc1ccccc1CO | 41 | / | / | / | . | /
